ChEMBL document CHEMBL4406859, “Antitumor and antiviral activities of 4-substituted 1,2,3-triazolyl-2,3-dibenzyl-L-ascorbic acid derivatives” (Eur J Med Chem, 2019)

Columns and labels:
[1] = tested on: A549; test: Antiproliferative activity against human A549 cells assessed as reduction in cell viability incubated for 72 hrs by MTT assay; assay type: functional, cell-based; conditions: A549, 72 h
How it was run: (§1)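 Cells (ATCC) grown in DMEM with 10 FBS, penicillin/streptomycin, 2 mM glutamine, 37 °C, 5 CO2. 5000 cells/well seeded; after 24 h, freshly prepared dilutions at five concentrations (0.01–100 μM) added for 72 h. MTT read-out; absorbance converted to percentage growth by NIH formulas. Two experiments in quadruplicate; IC50 by linear regression.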

[2] = tested on: CFPAC-1; test: Antiproliferative activity against human CFPAC-1 cells assessed as reduction in cell viability incubated for 72 hrs by MTT assay; assay type: functional, cell-based; conditions: Homo sapiens, CFPAC-1, 72 h; read-out: IC50; how it was run: as §1
[3] = tested on: HCT-116; test: Antiproliferative activity against human HCT116cells assessed as reduction in cell viability incubated for 72 hrs by MTT assay; assay type: functional, cell-based; conditions: HCT-116, 72 h; how it was run: as §1
[4] = tested on: HeLa; test: Antiproliferative activity against human HeLa cells assessed as reduction in cell viability incubated for 72 hrs by MTT assay; assay type: functional, cell-based; how it was run: as §1
[5] = tested on: HepG2; test: Antiproliferative activity against human HepG2 cells assessed as reduction in cell viability incubated for 72 hrs by MTT assay; assay type: functional, cell-based; conditions: HepG2, 72 h; how it was run: as §1
[6] = tested on: MCF7; test: Antiproliferative activity against human MCF7 cells assessed as reduction in cell viability incubated for 72 hrs by MTT assay; assay type: functional, cell-based; conditions: MCF7, 72 h; how it was run: as §1
[7] = tested on: SW-620; test: Antiproliferative activity against human SW620 cells assessed as reduction in cell viability incubated for 72 hrs by MTT assay; assay type: functional, cell-based; conditions: SW-620, 72 h; how it was run: as §1
[8] = tested on: HFF; test: Cytotoxicity against human HFF cells assessed as reduction in cell viability incubated for 72 hrs by MTT assay; assay type: cell-based; how it was run: as §1
[9] = Cytotoxicity against human HELF cells assessed as minimum cytotoxic concentration by observing alteration in cell morphology incubated for 3 days by microscopic analysis; assay type: cell-based; conditions: HELF cells
How it was run: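 Read-out is the minimum cytotoxic concentration (MCC): the lowest compound concentration giving a microscopically detectable change in cell morphology. Measured on confluent human embryonic lung (HEL) fibroblast cultures exposed to a range of compound concentrations.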

[10] = tested on: Human adenovirus 2; test: Antiviral activity against Human adenovirus 2 infected in human HELF cells assessed as reduction in virus-induced cytopathogenicity incubated for 7 days by microscopic analysis; assay type: functional, organism-based; conditions: Human mastadenovirus C, 168 h

Q: Which results are given for COc1ccccc1-c1cn(C[C@H](O)[C@H]2OC(=O)C(OCc3ccccc3)=C2OCc2ccccc2)nn1?
A: IC50 [1]: > 100 µM; IC50 [2]: > 100 µM; IC50 [3]: > 100 µM; IC50 [4]: > 100 µM; IC50 [5]: > 100 µM; IC50 [6]: > 100 µM; IC50 [7]: > 100 µM; IC50 [8]: 0.05 µM

Q: For O=C1O/C(=C\Cn2cc(C3CC3)nn2)C(OCc2ccccc2)=C1OCc1ccccc1, which IC50 [1] is on record?
A: > 100 µM

Q: What about the IC50 [2] of the same molecule?
A: 97.1 µM

Q: What about the IC50 [3] of the same molecule?
A: 32.4 µM

Q: What about the IC50 [4] of the same molecule?
A: 76.8 µM

Q: What about the IC50 [5] of the same molecule?
A: 53.1 µM

Q: What about the IC50 [6] of the same molecule?
A: 9.27 µM

Q: What about the IC50 [7] of the same molecule?
A: 29.5 µM

Q: And the IC50 [8]?
A: 17 µM

Q: What does the source list for O=C1O[C@H]([C@@H](O)Cn2cc(CNS(=O)(=O)c3ccc(Cl)cc3)nn2)C(OCc2ccccc2)=C1OCc1ccccc1?
A: IC50 [1]: 2.87 µM; IC50 [2]: 38.9 µM; IC50 [3]: 8.38 µM; IC50 [4]: 13.6 µM; IC50 [5]: 7.51 µM; IC50 [6]: 4.17 µM; IC50 [7]: 18 µM; IC50 [8]: 0.02 µM

Q: Which results are given for Nc1ccn([C@H]2CC[C@@H](CO)O2)c(=O)n1 [ZALCITABINE]?
A: MCC at 72 h [9]: > 250 µM; EC50 [10]: 10 µM

Q: For O=C1O[C@H]([C@@H](O)Cn2cc(CCCCl)nn2)C(OCc2ccccc2)=C1OCc1ccccc1, which IC50 [1] is on record?
A: 29 µM

Q: What about the IC50 [2] of the same molecule?
A: 58.8 µM

Q: And the IC50 [3]?
A: 36.1 µM

Q: And the IC50 [4]?
A: 36.7 µM

Q: What about the IC50 [5] of the same molecule?
A: 35 µM

Q: And the IC50 [6]?
A: 24.5 µM

Q: What about the IC50 [7] of the same molecule?
A: 68.5 µM

Q: What about the IC50 [8] of the same molecule?
A: 27.1 µM

Q: For CC(C)(C)OC(=O)N1CCN(C(=S)SCc2cn(C[C@H](O)[C@H]3OC(=O)C(OCc4ccccc4)=C3OCc3ccccc3)nn2)CC1, which IC50 [1] is on record?
A: > 100 µM

Q: And the IC50 [2]?
A: > 100 µM

Q: What about the IC50 [3] of the same molecule?
A: > 100 µM

Q: What about the IC50 [4] of the same molecule?
A: > 100 µM

Q: And the IC50 [5]?
A: > 100 µM

Q: And the IC50 [6]?
A: > 100 µM

Q: What about the IC50 [7] of the same molecule?
A: > 100 µM

Q: And the IC50 [8]?
A: 0.06 µM

Q: Which IC50 [1] does the source give for CCCCCc1ccc(-c2cn(C/C=C3\OC(=O)C(OCc4ccccc4)=C3OCc3ccccc3)nn2)cc1 here?
A: > 100 µM

Q: And the IC50 [2]?
A: > 100 µM

Q: And the IC50 [3]?
A: > 100 µM

Q: What about the IC50 [4] of the same molecule?
A: > 100 µM

Q: What about the IC50 [5] of the same molecule?
A: > 100 µM

Q: What about the IC50 [6] of the same molecule?
A: > 100 µM

Q: What about the IC50 [7] of the same molecule?
A: > 100 µM

Q: And the IC50 [8]?
A: > 100 µM

Q: Which results are given for O=C1O[C@H]([C@@H](O)Cn2cc(CCO)nn2)C(OCc2ccccc2)=C1OCc1ccccc1?
A: IC50 [1]: > 100 µM; IC50 [2]: > 100 µM; IC50 [3]: 72.7 µM; IC50 [4]: 68.8 µM; IC50 [5]: 68.1 µM; IC50 [6]: 63.4 µM; IC50 [7]: > 100 µM; IC50 [8]: 58.5 µM

Q: For O=C1O[C@H]([C@@H](O)Cn2cc(-c3ccc(Br)cc3)nn2)C(OCc2ccccc2)=C1OCc1ccccc1, which IC50 [1] is on record?
A: 0.75 µM

Q: And the IC50 [2]?
A: 5.83 µM

Q: What about the IC50 [3] of the same molecule?
A: 9.42 µM

Q: And the IC50 [4]?
A: 3.91 µM

Q: What about the IC50 [6] of the same molecule?
A: 5.62 µM

Q: What about the IC50 [7] of the same molecule?
A: 3.76 µM

Q: What about the IC50 [8] of the same molecule?
A: 5.1 µM

Q: Which IC50 [1] does the source give for COc1ccc(-c2cn(C[C@H](O)[C@H]3OC(=O)C(OCc4ccccc4)=C3OCc3ccccc3)nn2)cc1 here?
A: 28.3 µM

Q: What about the IC50 [2] of the same molecule?
A: 26 µM

Q: What about the IC50 [3] of the same molecule?
A: > 100 µM

Q: And the IC50 [4]?
A: 16.4 µM

Q: What about the IC50 [5] of the same molecule?
A: 46.4 µM

Q: What about the IC50 [6] of the same molecule?
A: 99.7 µM

Q: What about the IC50 [7] of the same molecule?
A: 58.2 µM

Q: What about the IC50 [8] of the same molecule?
A: < 0.01 µM

Q: What does the source list for Cc1ccc(S(=O)(=O)NCc2cn(C[C@H](O)[C@H]3OC(=O)C(OCc4ccccc4)=C3OCc3ccccc3)nn2)cc1?
A: IC50 [1]: 16.8 µM; IC50 [2]: 68 µM; IC50 [3]: 13.1 µM; IC50 [4]: 14.4 µM; IC50 [5]: 24.9 µM; IC50 [6]: 6.4 µM; IC50 [7]: 45.8 µM; IC50 [8]: 0.05 µM

Q: With CCCCCCCCCCc1cn(C/C=C2\OC(=O)C(OCc3ccccc3)=C2OCc2ccccc2)nn1 as the molecule, how does the IC50 [1] read?
A: > 100 µM

Q: And the IC50 [2]?
A: > 100 µM

Q: And the IC50 [3]?
A: 98.8 µM

Q: What about the IC50 [4] of the same molecule?
A: > 100 µM

Q: What about the IC50 [5] of the same molecule?
A: > 100 µM

Q: What about the IC50 [6] of the same molecule?
A: 72 µM

Q: What about the IC50 [7] of the same molecule?
A: 91.7 µM

Q: What about the IC50 [8] of the same molecule?
A: > 100 µM
